Data reported in ChEMBL document CHEMBL1212805, “Evaluation of WLBU2 peptide and 3-O-octyl-sn-glycerol lipid as active ingredients for a topical microbicide formulation targeting Chlamydia trachomatis” (Antimicrob Agents Chemother, 2010).
The source made the active and inactive calls.

Assays:
[1] = test system: Chlamydia trachomatis; test: Antibacterial activity against Chlamydia trachomatis serovar E after 5 mins by MCC assay in presence of simulated seminal fluid; format: functional
Summary of the method: (§1)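 C. trachomatis serovar EBs (5 × 10⁶ IFU/ml) diluted in 100% VFS (zinc-free for SFS), 100% SFS or 10% HSA, mixed 1:1 with five 4-fold SPG dilutions (final 60 μM/30 mM top; 50% VFS, 50% SFS, 5% HSA). After 5 or 120 min, diluted 1:40, inoculated onto McCoy monolayers. Inclusions stained with anti-LPS/FITC after 36–48 h. Inhibition versus no-drug control in the same fluid; MCC is complete inhibition.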

[2] = Cytotoxicity against mouse McCoy cells after 48 hrs at =<30 uM by almar blue assay; format: cell-based
Summary of the method: (§2)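 Cytotoxicity was tested by running the MCC procedure without inoculum: compound diluted in half with SPG, then diluted 1:40 onto McCoy monolayers and incubated 48 h at 37°C. Read-out by Alamar Blue, MTT and LDH kits. SPG served as negative control and Triton X-100 as positive control. Nontoxic was defined as <10% toxicity in all methods.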

[3] = test system: Chlamydia trachomatis; test: Antibacterial activity against Chlamydia trachomatis serovar L2 after 5 mins by MCC assay in presence of simulated seminal fluid; format: functional; details: serovar L2, 5 min; summary of the method: as §1
[4] = Cytotoxicity against mouse McCoy cells after 48 hrs at =<30 uM by MCC assay; format: cell-based; summary of the method: as §2
[5] = test system: Chlamydia trachomatis; test: Antibacterial activity against Chlamydia trachomatis serovar E assessed as change in MCC at pH 4 to 8 after 120 mins by MCC assay in presence of sucrose- phosphate-glutamate buffer; format: functional, organism-based
Summary of the method: (§3)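 Compounds and EBs were each diluted in SPG at pH 4, 5.5, 7 or 8 and mixed 1:1, so exposure pH was constant. Five 4-fold dilutions were used (top 60 μM peptide, 30 mM lipid). After 5 or 120 min, the mix was diluted 1:40 in pH 7.5 SPG and plated on McCoy cells. Inclusion counts were compared with a no-drug control at the same pH and time.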

[6] = test system: Chlamydia trachomatis; test: Antibacterial activity against Chlamydia trachomatis serovar D assessed as change in MCC at pH 4 to 8 after 120 mins by MCC assay in presence of sucrose- phosphate-glutamate buffer; format: functional, organism-based; summary of the method: as §3
[7] = test system: Chlamydia trachomatis; test: Antibacterial activity against Chlamydia trachomatis serovar E after 120 mins by MCC assay in presence of simulated seminal fluid; format: functional; details: 2 h; summary of the method: as §1
[8] = test system: Chlamydia trachomatis; test: Antibacterial activity against Chlamydia trachomatis serovar L2 after 5 mins by MCC assay in presence of simulated human serum albumin; format: functional; details: serovar L2, 5 min; summary of the method: as §1
[9] = test system: Chlamydia trachomatis; test: Antibacterial activity against Chlamydia trachomatis serovar E assessed as change in MCC at pH 4 to 8 after 5 mins by MCC assay in presence of sucrose- phosphate-glutamate buffer; format: functional, organism-based; summary of the method: as §3
[10] = test system: Chlamydia trachomatis; test: Antibacterial activity against Chlamydia trachomatis serovar D after 5 mins by MCC assay in presence of simulated human serum albumin; format: functional; summary of the method: as §1
[11] = test system: Chlamydia trachomatis; test: Antibacterial activity against Chlamydia trachomatis serovar L2 at 3.13 mM after 120 mins relative to control; format: functional; details: serovar L2, 2 h
Summary of the method: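 Serovar L2 EBs (5 × 10⁶ IFU/ml in SPG, pH 7.5) mixed 1:1 with ten 2-fold SPG dilutions (final 50 μM top peptide, 25 mM lipid), exposed 5 or 120 min, diluted 1:40, plated on McCoy cells; fixed with methanol after 36–48 h, anti-LPS/FITC stained. Triplicate wells, three fields each, three independent days; percent inhibition versus no-drug control ± SD.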

[12] = test system: Chlamydia trachomatis; test: Antibacterial activity against Chlamydia trachomatis serovar L2 after 120 mins by MCC assay in presence of simulated human serum albumin; format: functional; details: serovar L2, 2 h; summary of the method: as §1
[13] = test system: Chlamydia trachomatis; test: Antibacterial activity against Chlamydia trachomatis serovar D after 120 mins by MCC assay in presence of simulated seminal fluid; format: functional; details: 2 h; summary of the method: as §1
[14] = test system: Chlamydia trachomatis; test: Antibacterial activity against Chlamydia trachomatis serovar E after 120 mins by MCC assay in presence of simulated human serum albumin; format: functional; details: 2 h; summary of the method: as §1
[15] = test system: Chlamydia trachomatis; test: Antibacterial activity against Chlamydia trachomatis serovar D after 120 mins by MCC assay in presence of simulated vaginal fluid; format: functional; details: 2 h; summary of the method: as §1
[16] = test system: Chlamydia trachomatis; test: Antibacterial activity against Chlamydia trachomatis serovar D at 1.88 mM at pH 5.5 after 5 mins by MCC assay in presence of sucrose- phosphate-glutamate buffer; format: functional, organism-based; details: in the assay text read “after 120 mins” for “after 5 mins”; summary of the method: as §3
[17] = test system: Chlamydia trachomatis; test: Antibacterial activity against Chlamydia trachomatis serovar D assessed as change in MCC at pH 4 to 8 after 5 mins by MCC assay in presence of sucrose- phosphate-glutamate buffer; format: functional, organism-based; summary of the method: as §3
[18] = test system: Chlamydia trachomatis; test: Antibacterial activity against Chlamydia trachomatis serovar D at 1.88 mM at pH 8 after 5 mins by MCC assay in presence of sucrose- phosphate-glutamate buffer; format: functional, organism-based; details: in the assay text read “after 120 mins” for “after 5 mins”; summary of the method: as §3
[19] = test system: Chlamydia trachomatis; test: Antibacterial activity against Chlamydia trachomatis serovar D at 1.88 mM at pH 4 after 5 mins by MCC assay in presence of sucrose- phosphate-glutamate buffer; format: functional, organism-based; details: in the assay text read “after 120 mins” for “after 5 mins”; summary of the method: as §3
[20] = test system: Chlamydia trachomatis; test: Antibacterial activity against Chlamydia trachomatis serovar L2 after 5 mins by MCC assay in presence of simulated vaginal fluid; format: functional; details: serovar L2, 5 min; summary of the method: as §1
[21] = test system: Chlamydia trachomatis; test: Antibacterial activity against Chlamydia trachomatis serovar L2 after 120 mins by MCC assay in presence of simulated vaginal fluid; format: functional; details: serovar L2, 2 h; summary of the method: as §1
[22] = test system: Chlamydia trachomatis; test: Antibacterial activity against Chlamydia trachomatis serovar E after 120 mins by MCC assay in presence of simulated vaginal fluid; format: functional; details: 2 h; summary of the method: as §1
[23] = test system: Chlamydia trachomatis; test: Antibacterial activity against Chlamydia trachomatis serovar E after 5 mins by MCC assay in presence of simulated human serum albumin; format: functional; summary of the method: as §1
[24] = test system: Chlamydia trachomatis; test: Antibacterial activity against Chlamydia trachomatis serovar D after 120 mins by MCC assay in presence of simulated human serum albumin; format: functional; details: 2 h; summary of the method: as §1
[25] = test system: Chlamydia trachomatis; test: Antibacterial activity against Chlamydia trachomatis serovar E after 5 mins by MCC assay in presence of simulated vaginal fluid; format: functional; summary of the method: as §1
[26] = test system: Chlamydia trachomatis; test: Antibacterial activity against Chlamydia trachomatis serovar L2 at => 6.25 mM after 5 mins relative to control; format: functional
[27] = test system: Chlamydia trachomatis; test: Antibacterial activity against Chlamydia trachomatis serovar D after 5 mins by MCC assay in presence of simulated seminal fluid; format: functional; summary of the method: as §1
[28] = test system: Chlamydia trachomatis; test: Antibacterial activity against Chlamydia trachomatis serovar L2 after 120 mins by MCC assay in presence of simulated seminal fluid; format: functional; details: serovar L2, 2 h; summary of the method: as §1
[29] = test system: Chlamydia trachomatis; test: Antibacterial activity against Chlamydia trachomatis serovar D after 5 mins by MCC assay in presence of simulated vaginal fluid; format: functional; summary of the method: as §1

CCCCCCCCOC[C@H](O)CO
Non-toxic: Activity [2] | Activity [4]
100%: inhibition (INH) [26]
98.2%: inhibition at 3130 µM [11]
active: Activity [5] | Activity [6] | Activity [9] | Activity [16] | Activity [17] | Activity [18] | Activity [19]
7.5 mM: MCC [7] | MCC [12] | MCC [13] | MCC [14] | MCC [15] | MCC [20] | MCC [21] | MCC [22] | MCC [24] | MCC [25] | MCC [28] | MCC [29]
30 mM: MCC [1] | MCC [3] | MCC [8] | MCC [10] | MCC [23] | MCC [27]
